Measurements of several laboratories.
Compare with care: the assays were run in different laboratories.
pH: 7.4

N[C@@H](COCC(=O)N1CCC[C@H](C(=O)NCc2nc(-c3ccc(C(F)(F)F)cc3)cs2)C1)c1ccccc1 — logD (shake flask; aqueous buffer): 3
CNS(=O)(=O)c1ccc(Nc2ncc(C(F)(F)F)c([C@H]3CC[C@@](C)(O)CC3)n2)c(C)c1 — logD (shake flask; aqueous buffer; 1 h): 4
C[C@H]1CN(c2cccc(-c3ccc4ncnc(Nc5ncco5)c4c3)c2)CCO1 — logD (shake flask; aqueous buffer): > 4.3
CNS(=O)(=O)c1ccc(Nc2ncc(C(F)(F)F)c(N3CCC[C@](C)(O)C3)n2)c(C)c1 — logD (shake flask; aqueous buffer; 1 h): 3.4
CN(c1ncco1)c1ncnc2ccc(-c3cccc(N4CCOCC4)c3)cc12 — logD (shake flask; aqueous buffer): 2.1
C=CC(=O)N1CC2(CCN(c3nc4c(c(-c5cc(O)cc6ccccc56)c3Cl)COC(C)(C)C4)C2)C1 — logD: 4.9
c1cc(-c2ccc3ncnc(Nc4ncco4)c3c2)cc(N2CC3(COC3)C2)c1 — logD (shake flask; aqueous buffer): > 4
C[C@H](O)c1ccc(NS(=O)(=O)c2ccc(OCC3CCC3)c(Cl)c2)c2nn(C)cc12 — logD (shake flask; aqueous buffer): 3.8
C[C@H]1[C@@H](C(=O)NCc2nc(-c3ccc(C#N)cc3)cs2)CCCN1C(=O)[C@H]1CCC(=O)O1 — logD (shake flask; aqueous buffer): 1.4
C=C1C[C@@]23CC[C@H]4[C@@](C)(CCC[C@@]4(C)C(=O)O[C@@H]4O[C@H](CO)[C@@H](O)[C@H](O)[C@H]4O)[C@@H]2CC[C@]1(O[C@@H]1O[C@H](CO)[C@@H](O)[C@H](O)[C@H]1O)C3 — logD (shake flask; aqueous buffer): -1.45
Cc1nc(Nc2ncnc3ccc(-c4cccc(N5CCOCC5)c4)cc23)oc1C — logD (shake flask; aqueous buffer): 4.3
N#Cc1ccc(-c2csc(CNC(=O)[C@H]3CCCN(C(=O)CCN)C3)n2)cc1 — logD (shake flask; aqueous buffer): -0.69
C=CC(=O)N1CC2(CCN(c3nc4c(c(-c5c(C)ccc6[nH]ncc56)c3C#N)CCC(C)(C)C4)C2)C1 — logD: 4.3
CNS(=O)(=O)c1ccc(Nc2ncc3cc(Cl)c(=O)n(C4CCCC4)c3n2)c(C)c1 — logD (shake flask; aqueous buffer; 1 h): 3.8
Cn1cc(Nc2ncnc3ccc(-c4cccc(N5CCOCC5)c4)cc23)cn1 — logD (shake flask; aqueous buffer): 3.7
CCOCC(=O)N1CCC[C@H](C(=O)NCc2nc(-c3ccc(C#N)nc3)cs2)C1 — logD (shake flask; aqueous buffer): 1
c1cc(-c2ccc3ncnc(Nc4ncco4)c3c2)nc(N2C[C@H]3C[C@@H]2CO3)n1 — logD (shake flask; aqueous buffer): 3.1
C[C@H](O)c1cnc(NS(=O)(=O)c2ccc(C(F)(F)F)c(Cl)c2)nc1 — logD (shake flask; aqueous buffer): 0.4
C=CC(=O)N1CC2(CCN(c3nc4c(c(-c5c(C)ccc6[nH]ncc56)c3C#N)C[C@H]3C[C@@H]4C3(C)C)C2)C1 — logD: 4.4
C[C@@H]1COCCN1c1cccc(-c2ccc3ncnc(Nc4ncco4)c3c2)c1 — logD (shake flask; aqueous buffer): 4.2
N=C(CC(O)c1cc2c(F)cc(F)cc2c2cc(C(F)(F)F)ccc12)Nc1ccc(Br)cc1 (centres unmarked) — logD: 5.37
Cn1cc2c(C(=O)O)ccc(NS(=O)(=O)c3ccc(OCC4CCC4)c(Cl)c3)c2n1 — logD (shake flask; aqueous buffer): 2
O=[N+]([O-])c1ccc(Nc2ncnc3ccc(-c4cccc(N5CCOCC5)c4)cc23)cc1C(F)(F)F — logD (shake flask; aqueous buffer): > 3.4
NCCOCC(=O)N1CCC[C@H](C(=O)NCc2nc(-c3ccc(C(F)(F)F)cc3)cs2)C1 — logD (shake flask; aqueous buffer): 0.47
Cc1ccc(Nc2cnnc3ccc(-c4ccc(N5CCCN(C)CC5)cc4)cc23)cn1 — logD (shake flask; aqueous buffer): 3.3
Cn1cc2c(C(=O)O)ccc(NS(=O)(=O)c3ccc(Cl)c(Cl)c3)c2n1 — logD (shake flask; aqueous buffer): 0.5
CCOCC(=O)N1CCC[C@H](C(=O)NCc2nc(-c3ccc(C)nc3)cs2)C1 — logD (shake flask; aqueous buffer): 1.4
C=C1C[C@@]23CC[C@H]4[C@@](C)(CCC[C@@]4(C)C(=O)O[C@@H]4O[C@H](CO)[C@@H](O)[C@H](O)[C@H]4O)[C@@H]2CC[C@]1(O[C@@H]1O[C@H](CO)[C@@H](O)[C@H](O)[C@H]1O[C@@H]1O[C@H](CO)[C@@H](O)[C@H](O)[C@H]1O)C3 — logD (shake flask; aqueous buffer): -1.51
COc1cnc(Nc2cnnc3ccc(-c4ccc(N5CCN(C)CC5)cc4)cc23)nc1 — logD (shake flask; aqueous buffer): 3.2
